{"source": "ChEMBL document CHEMBL1140279", "about": "“Synthesis and antimalarial evaluation of new N1-(7-chloro-4-quinolyl)-1,4-bis(3-aminopropyl)piperazine derivatives” (Bioorg Med Chem Lett, 2005)", "key": {"MRC5 [1]": {"test_system": "MRC5", "assay": "Ratio of CC50/IC50 was determined", "format": "functional, Homo sapiens", "summary_of_the_method": "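Selectivity index taken as the ratio of CC50 on MRC-5 human diploid embryonic lung cells (colorimetric MTT assay) to IC50 for growth inhibition of the chloroquine-resistant Plasmodium falciparum strain FcB1. The IC50s come from triplicate experiments and are reported with standard error.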"}, "Plasmodium falciparum": {"test_system": "Plasmodium falciparum", "assay": "Antimalarial activity as growth inhibition of chloroquine-resistant Plasmodium falciparum FcB1", "format": "functional, organism-based", "summary_of_the_method": "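Parasite growth inhibition assay on the chloroquine-resistant P. falciparum FcB1 strain. IC50 values are derived from triplicate experiments and reported with standard error.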"}, "MRC5 [2]": {"test_system": "MRC5", "assay": "Cytotoxic concentration of compound of compound […] MRC-5 cells (human diploid embryonic lung cell line)", "format": "functional", "summary_of_the_method": "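Cytotoxicity measured on MRC-5 human diploid embryonic lung cells with a colorimetric MTT assay, giving the CC50.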"}}}
{"smiles": "N#CCCCCN(CCCN1CCN(CCCNc2ccnc3cc(Cl)ccc23)CC1)CC1CC1", "values": [{"measurement": "Ratio", "setting": "MRC5 [1]", "result": 404}, {"measurement": "IC50", "setting": "Plasmodium falciparum", "result": 0.0099, "unit": "µM"}, {"measurement": "CC50", "setting": "MRC5 [2]", "result": 4, "unit": "µM"}]}
{"smiles": "CC(C)(C)OC(=O)NCCC(=O)N(CCCN1CCN(CCCNc2ccnc3cc(Cl)ccc23)CC1)CC1CC1", "values": [{"measurement": "Ratio", "setting": "MRC5 [1]", "result": 116}, {"measurement": "IC50", "setting": "Plasmodium falciparum", "result": 0.0342, "unit": "µM"}, {"measurement": "CC50", "setting": "MRC5 [2]", "result": 4, "unit": "µM"}]}
{"smiles": "O=C(CCCO)N(CCCN1CCN(CCCNc2ccnc3cc(Cl)ccc23)CC1)CC1CC1", "values": [{"measurement": "Ratio", "setting": "MRC5 [1]", "result": 122}, {"measurement": "IC50", "setting": "Plasmodium falciparum", "result": 0.172, "unit": "µM"}, {"measurement": "CC50", "setting": "MRC5 [2]", "result": 21, "unit": "µM"}]}
{"smiles": "O=C(C1CC1)N(CCCN1CCN(CCCNc2ccnc3cc(Cl)ccc23)CC1)CC1CC1", "values": [{"measurement": "Ratio", "setting": "MRC5 [1]", "result": 2076}, {"measurement": "IC50", "setting": "Plasmodium falciparum", "result": 0.0065, "unit": "µM"}, {"measurement": "CC50", "setting": "MRC5 [2]", "result": 13.5, "unit": "µM"}]}
{"smiles": "CC(C)(C)OC(=O)NCCCN(CCCN1CCN(CCCNc2ccnc3cc(Cl)ccc23)CC1)CC1CC1", "values": [{"measurement": "Ratio", "setting": "MRC5 [1]", "result": 317}, {"measurement": "IC50", "setting": "Plasmodium falciparum", "result": 0.0126, "unit": "µM"}, {"measurement": "CC50", "setting": "MRC5 [2]", "result": 4, "unit": "µM"}]}
{"smiles": "O=C(O)CCC(=O)N(CCCN1CCN(CCCNc2ccnc3cc(Cl)ccc23)CC1)CC1CC1", "values": [{"measurement": "Ratio", "setting": "MRC5 [1]", "result": ">23"}, {"measurement": "CC50", "setting": "MRC5 [2]", "result": "> 32", "unit": "µM"}]}
{"smiles": "NC(=O)CCC(=O)N(CCCN1CCN(CCCNc2ccnc3cc(Cl)ccc23)CC1)CC1CC1", "values": [{"measurement": "IC50", "setting": "Plasmodium falciparum", "result": "< 1", "unit": "µM"}, {"measurement": "CC50", "setting": "MRC5 [2]", "result": "> 32", "unit": "µM"}]}
{"smiles": "NCCCN(CCCN1CCN(CCCNc2ccnc3cc(Cl)ccc23)CC1)CC1CC1", "values": [{"measurement": "Ratio", "setting": "MRC5 [1]", "result": ">210"}, {"measurement": "IC50", "setting": "Plasmodium falciparum", "result": 0.152, "unit": "µM"}, {"measurement": "CC50", "setting": "MRC5 [2]", "result": "> 32", "unit": "µM"}]}
{"smiles": "NCCC(=O)N(CCCN1CCN(CCCNc2ccnc3cc(Cl)ccc23)CC1)CC1CC1", "values": [{"measurement": "Ratio", "setting": "MRC5 [1]", "result": ">80"}, {"measurement": "CC50", "setting": "MRC5 [2]", "result": "> 32", "unit": "µM"}]}
